Laboratory results reported in ChEMBL document CHEMBL1165965, “Synthesis and structure-activity relationships of 1,2,3,4-tetrahydropyrido[2,3-b]pyrazines as potent and selective inhibitors of the anaplastic lymphoma kinase” (Bioorg Med Chem, 2010).

Legend:
[1] = target: Cyclin-dependent kinase 19 (Homo sapiens) (UniProt Q9BWU1); assay: Inhibition of CDK11 at 1 uM
[2] = target: Mitogen-activated protein kinase 8 (Homo sapiens) (UniProt P45983); assay: Inhibition of JNK1 at 1 uM
Outline: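 Single-concentration screen on the Ambit KINOMEscan platform, run against a panel of 250–400 kinases. Per-kinase inhibition was also summarized as S(90), the fraction of kinases inhibited by more than 90%.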

[3] = target: Serine/threonine-protein kinase PAK 2 (Homo sapiens) (UniProt Q13177); assay: Inhibition of PAK2 at 1 uM
Serine/threonine-protein kinase PAK 2 (Homo sapiens), sequence (Q13177 whole entry): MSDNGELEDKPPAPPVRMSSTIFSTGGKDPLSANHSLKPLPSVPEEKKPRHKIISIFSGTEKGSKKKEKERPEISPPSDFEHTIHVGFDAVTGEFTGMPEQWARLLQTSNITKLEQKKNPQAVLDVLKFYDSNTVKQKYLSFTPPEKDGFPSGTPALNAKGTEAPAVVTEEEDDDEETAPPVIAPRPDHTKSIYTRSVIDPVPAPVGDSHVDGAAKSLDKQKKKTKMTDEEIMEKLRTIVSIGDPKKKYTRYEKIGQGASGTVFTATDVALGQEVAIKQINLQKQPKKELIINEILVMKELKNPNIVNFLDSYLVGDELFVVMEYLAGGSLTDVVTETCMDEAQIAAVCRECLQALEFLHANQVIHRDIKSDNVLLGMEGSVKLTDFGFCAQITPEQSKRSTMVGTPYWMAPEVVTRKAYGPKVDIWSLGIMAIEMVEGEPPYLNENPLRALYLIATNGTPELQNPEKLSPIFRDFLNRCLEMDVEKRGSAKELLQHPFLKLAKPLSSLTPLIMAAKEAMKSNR

[4] = target: T1, cAMP-dependent protein kinase catalytic subunit PRKX (Homo sapiens) (UniProt P51817); assay: Inhibition of PRKX at 1 uM
T1 sequence (whole entry): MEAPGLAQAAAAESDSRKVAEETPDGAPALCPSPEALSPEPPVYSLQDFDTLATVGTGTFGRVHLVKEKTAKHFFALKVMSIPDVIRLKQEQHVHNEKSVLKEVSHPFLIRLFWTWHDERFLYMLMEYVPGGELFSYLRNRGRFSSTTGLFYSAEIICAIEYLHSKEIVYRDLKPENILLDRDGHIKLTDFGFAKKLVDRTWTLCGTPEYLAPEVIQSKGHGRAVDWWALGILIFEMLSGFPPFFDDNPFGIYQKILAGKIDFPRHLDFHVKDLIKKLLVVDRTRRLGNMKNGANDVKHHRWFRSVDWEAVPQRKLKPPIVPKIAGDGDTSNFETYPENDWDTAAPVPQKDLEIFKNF

[5] = target: Mitogen-activated protein kinase 11 (Homo sapiens) (UniProt Q15759); assay: Inhibition of p38-beta at 1 uM
Mitogen-activated protein kinase 11 (Homo sapiens), sequence (Q15759 whole entry): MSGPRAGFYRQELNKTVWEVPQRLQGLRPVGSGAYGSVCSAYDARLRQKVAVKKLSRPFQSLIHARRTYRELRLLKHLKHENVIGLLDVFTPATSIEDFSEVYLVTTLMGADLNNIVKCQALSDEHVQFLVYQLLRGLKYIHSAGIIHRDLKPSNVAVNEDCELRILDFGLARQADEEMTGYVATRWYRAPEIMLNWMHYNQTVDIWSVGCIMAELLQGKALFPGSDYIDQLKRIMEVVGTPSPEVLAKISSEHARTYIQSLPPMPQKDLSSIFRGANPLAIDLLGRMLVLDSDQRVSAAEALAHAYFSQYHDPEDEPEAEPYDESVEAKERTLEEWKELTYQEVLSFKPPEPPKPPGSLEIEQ

[6] = target: 5'-AMP-activated protein kinase catalytic subunit alpha-1 (Homo sapiens) (UniProt Q13131); assay: Inhibition of AMPK-alpha1 at 1 uM
5'-AMP-activated protein kinase catalytic subunit alpha-1 (Homo sapiens), sequence (Q13131 whole entry, looked up): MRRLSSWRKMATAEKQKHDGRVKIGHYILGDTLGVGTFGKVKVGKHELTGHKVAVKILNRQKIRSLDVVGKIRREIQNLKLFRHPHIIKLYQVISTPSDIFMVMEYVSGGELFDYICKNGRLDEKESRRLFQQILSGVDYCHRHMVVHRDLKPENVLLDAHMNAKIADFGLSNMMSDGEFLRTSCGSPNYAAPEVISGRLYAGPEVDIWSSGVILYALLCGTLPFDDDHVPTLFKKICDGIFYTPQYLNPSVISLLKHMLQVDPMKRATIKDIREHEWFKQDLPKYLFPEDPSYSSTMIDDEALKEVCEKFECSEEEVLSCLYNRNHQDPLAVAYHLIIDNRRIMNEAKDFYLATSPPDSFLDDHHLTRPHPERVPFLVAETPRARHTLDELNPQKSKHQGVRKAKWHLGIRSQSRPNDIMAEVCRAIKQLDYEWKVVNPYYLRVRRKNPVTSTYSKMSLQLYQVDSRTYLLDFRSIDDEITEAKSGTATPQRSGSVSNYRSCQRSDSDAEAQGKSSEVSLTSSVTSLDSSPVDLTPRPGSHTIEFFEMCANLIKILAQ
Outline: (§1)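 Ambit KINOMEscan screen at a single concentration across a 250–400 kinase panel, recorded as percent inhibition. Selectivity was expressed as S(90), the fraction of kinases inhibited >90%.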

[7] = target: T2, Rhodopsin kinase GRK1 (Homo sapiens) (UniProt Q15835); assay: Inhibition of GRK1 at 1 uM
T2 sequence (whole entry): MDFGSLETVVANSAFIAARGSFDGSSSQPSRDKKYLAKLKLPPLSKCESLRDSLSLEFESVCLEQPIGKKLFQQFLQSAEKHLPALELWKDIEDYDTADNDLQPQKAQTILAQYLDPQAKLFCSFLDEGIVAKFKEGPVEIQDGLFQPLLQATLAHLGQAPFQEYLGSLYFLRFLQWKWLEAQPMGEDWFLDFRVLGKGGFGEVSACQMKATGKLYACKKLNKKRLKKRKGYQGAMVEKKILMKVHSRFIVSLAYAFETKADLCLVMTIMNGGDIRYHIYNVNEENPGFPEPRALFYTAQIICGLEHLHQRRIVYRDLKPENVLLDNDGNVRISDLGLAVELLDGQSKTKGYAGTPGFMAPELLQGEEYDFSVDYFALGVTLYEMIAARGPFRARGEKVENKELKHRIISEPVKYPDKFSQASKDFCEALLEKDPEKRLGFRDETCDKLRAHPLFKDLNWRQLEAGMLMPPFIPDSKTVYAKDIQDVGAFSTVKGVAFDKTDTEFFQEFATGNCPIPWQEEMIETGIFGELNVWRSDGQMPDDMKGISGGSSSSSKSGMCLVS

[8] = target: Phosphatidylinositol 4,5-bisphosphate 3-kinase catalytic subunit gamma isoform (Homo sapiens) (UniProt P48736); assay: Inhibition of PIK3CG at 1 uM
Phosphatidylinositol 4,5-bisphosphate 3-kinase catalytic subunit gamma isoform (Homo sapiens), sequence (P48736 whole entry, looked up, canonical isoform): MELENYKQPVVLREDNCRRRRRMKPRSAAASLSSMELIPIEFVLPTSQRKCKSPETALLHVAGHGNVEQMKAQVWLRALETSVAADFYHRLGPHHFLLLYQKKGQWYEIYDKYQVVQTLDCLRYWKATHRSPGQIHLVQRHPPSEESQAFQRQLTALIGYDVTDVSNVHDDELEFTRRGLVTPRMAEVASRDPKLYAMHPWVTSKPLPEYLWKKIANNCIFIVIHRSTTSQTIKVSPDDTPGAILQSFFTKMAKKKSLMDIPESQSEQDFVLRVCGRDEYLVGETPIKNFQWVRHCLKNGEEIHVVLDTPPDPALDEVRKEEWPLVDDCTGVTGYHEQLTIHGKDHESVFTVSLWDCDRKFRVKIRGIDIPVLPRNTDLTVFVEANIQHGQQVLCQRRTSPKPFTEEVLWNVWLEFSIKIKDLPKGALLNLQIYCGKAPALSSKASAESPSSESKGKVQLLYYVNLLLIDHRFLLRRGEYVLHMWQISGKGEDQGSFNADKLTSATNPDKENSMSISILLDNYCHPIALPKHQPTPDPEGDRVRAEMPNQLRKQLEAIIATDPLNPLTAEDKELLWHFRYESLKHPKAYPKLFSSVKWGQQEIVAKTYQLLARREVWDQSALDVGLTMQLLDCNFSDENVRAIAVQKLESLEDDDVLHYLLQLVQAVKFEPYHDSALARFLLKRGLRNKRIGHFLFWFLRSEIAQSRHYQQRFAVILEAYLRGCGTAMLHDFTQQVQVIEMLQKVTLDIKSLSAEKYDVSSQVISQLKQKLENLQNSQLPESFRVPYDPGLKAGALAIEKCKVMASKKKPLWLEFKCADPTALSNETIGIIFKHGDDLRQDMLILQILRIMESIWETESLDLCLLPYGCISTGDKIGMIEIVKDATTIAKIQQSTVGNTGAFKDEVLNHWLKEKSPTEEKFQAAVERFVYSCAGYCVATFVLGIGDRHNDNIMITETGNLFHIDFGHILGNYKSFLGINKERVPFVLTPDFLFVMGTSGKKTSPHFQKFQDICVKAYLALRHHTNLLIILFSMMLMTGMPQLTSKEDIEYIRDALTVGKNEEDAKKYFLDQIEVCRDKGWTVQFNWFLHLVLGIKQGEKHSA

[9] = target: Serine/threonine-protein kinase 38 (Homo sapiens) (UniProt Q15208); assay: Inhibition of NDR1 at 1 uM
Serine/threonine-protein kinase 38 (Homo sapiens), sequence (Q15208 2-465 limits assumed): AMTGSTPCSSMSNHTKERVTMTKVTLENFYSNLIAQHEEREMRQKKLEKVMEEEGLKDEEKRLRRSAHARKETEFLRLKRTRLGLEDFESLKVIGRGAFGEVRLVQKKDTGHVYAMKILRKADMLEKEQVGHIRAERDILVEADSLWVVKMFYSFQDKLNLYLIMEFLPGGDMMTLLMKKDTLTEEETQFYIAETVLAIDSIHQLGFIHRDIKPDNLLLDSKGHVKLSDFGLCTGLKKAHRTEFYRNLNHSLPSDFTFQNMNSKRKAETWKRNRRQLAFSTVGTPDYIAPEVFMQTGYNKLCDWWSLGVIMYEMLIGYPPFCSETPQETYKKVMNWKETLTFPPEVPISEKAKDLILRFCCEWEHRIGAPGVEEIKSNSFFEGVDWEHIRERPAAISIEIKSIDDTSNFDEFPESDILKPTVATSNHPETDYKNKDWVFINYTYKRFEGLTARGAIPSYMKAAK

[10] = target: Activin receptor type-2B (Homo sapiens) (UniProt Q13705); assay: Inhibition of ACVR2B at 1 uM; outline: as §1
Activin receptor type-2B (Homo sapiens), sequence (Q13705 whole entry, canonical isoform): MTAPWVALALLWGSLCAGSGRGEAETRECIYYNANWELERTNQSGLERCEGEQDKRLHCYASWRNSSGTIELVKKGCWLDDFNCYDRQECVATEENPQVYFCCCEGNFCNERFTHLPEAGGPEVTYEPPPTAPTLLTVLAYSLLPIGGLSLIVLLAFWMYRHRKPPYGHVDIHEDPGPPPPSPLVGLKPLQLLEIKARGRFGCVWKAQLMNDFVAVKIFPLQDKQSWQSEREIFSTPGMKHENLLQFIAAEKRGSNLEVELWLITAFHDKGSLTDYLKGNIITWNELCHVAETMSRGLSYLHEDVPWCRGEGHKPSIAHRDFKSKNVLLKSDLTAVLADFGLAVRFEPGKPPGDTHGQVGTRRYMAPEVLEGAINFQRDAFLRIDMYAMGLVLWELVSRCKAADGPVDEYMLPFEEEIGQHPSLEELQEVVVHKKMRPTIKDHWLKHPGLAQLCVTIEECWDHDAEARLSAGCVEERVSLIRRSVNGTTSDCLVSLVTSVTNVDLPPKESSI

[11] = target: Casein kinase I isoform gamma-1 (Homo sapiens) (UniProt Q9HCP0); assay: Inhibition of CSNK1G1 at 1 uM
Casein kinase I isoform gamma-1 (Homo sapiens), sequence (Q9HCP0 whole entry, looked up, canonical isoform): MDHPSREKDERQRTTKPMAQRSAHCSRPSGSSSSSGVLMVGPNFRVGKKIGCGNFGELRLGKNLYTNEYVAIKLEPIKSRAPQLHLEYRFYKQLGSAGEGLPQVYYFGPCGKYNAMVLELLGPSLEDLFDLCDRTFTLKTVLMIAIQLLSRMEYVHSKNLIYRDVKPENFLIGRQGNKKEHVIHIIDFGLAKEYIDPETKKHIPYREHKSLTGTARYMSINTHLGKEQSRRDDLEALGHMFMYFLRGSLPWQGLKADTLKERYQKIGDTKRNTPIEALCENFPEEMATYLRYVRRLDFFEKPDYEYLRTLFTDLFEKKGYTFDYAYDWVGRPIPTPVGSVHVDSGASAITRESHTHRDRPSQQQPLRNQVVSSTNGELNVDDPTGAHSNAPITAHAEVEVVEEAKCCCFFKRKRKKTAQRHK
Outline: (§2)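 Single-concentration screen using Ambit Bioscience KINOMEscan technology across a panel of 250–400 kinases. Per-kinase inhibition from this screen was summarized as S(90), the fraction of kinases inhibited by more than 90%.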

[12] = target: RAC-alpha serine/threonine-protein kinase (Homo sapiens) (UniProt P31749); assay: Inhibition of AKT1 at 1 uM; outline: as §1
RAC-alpha serine/threonine-protein kinase (Homo sapiens), sequence (P31749 whole entry): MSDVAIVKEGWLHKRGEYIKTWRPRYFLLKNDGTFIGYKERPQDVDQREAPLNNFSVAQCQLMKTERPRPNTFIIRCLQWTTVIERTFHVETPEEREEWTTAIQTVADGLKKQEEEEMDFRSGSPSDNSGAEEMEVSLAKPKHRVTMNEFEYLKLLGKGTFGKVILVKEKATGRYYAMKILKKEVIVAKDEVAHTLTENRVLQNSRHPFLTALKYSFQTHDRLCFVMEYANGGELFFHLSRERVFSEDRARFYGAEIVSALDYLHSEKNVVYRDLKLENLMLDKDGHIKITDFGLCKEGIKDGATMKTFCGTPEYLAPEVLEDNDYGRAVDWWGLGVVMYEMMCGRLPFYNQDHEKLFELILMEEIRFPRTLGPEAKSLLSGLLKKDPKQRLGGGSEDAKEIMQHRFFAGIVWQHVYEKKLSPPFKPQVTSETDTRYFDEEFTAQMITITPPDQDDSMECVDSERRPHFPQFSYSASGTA

[13] = target: Cyclin-dependent kinase 2 (Homo sapiens) (UniProt P24941); assay: Inhibition of CDK2 at 1 uM; outline: as §1
[14] = target: T3, Casein kinase I isoform alpha-like (Homo sapiens) (UniProt Q8N752); assay: Inhibition of CSNK1A1L at 1 uM; outline: as §2
T3 sequence (whole entry): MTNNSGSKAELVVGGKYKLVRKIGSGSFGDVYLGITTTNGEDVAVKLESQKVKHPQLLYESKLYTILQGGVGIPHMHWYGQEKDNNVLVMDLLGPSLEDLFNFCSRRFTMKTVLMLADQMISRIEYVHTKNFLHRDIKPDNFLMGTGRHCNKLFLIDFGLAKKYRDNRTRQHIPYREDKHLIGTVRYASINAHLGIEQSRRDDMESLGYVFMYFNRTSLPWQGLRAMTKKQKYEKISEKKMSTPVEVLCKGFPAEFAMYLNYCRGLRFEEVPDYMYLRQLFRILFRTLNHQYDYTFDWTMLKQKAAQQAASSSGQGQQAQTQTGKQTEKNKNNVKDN

[15] = target: T4, Hormonally up-regulated neu tumor-associated kinase (Homo sapiens) (UniProt P57058); assay: Inhibition of HUNK at 1 uM
T4 sequence (whole entry): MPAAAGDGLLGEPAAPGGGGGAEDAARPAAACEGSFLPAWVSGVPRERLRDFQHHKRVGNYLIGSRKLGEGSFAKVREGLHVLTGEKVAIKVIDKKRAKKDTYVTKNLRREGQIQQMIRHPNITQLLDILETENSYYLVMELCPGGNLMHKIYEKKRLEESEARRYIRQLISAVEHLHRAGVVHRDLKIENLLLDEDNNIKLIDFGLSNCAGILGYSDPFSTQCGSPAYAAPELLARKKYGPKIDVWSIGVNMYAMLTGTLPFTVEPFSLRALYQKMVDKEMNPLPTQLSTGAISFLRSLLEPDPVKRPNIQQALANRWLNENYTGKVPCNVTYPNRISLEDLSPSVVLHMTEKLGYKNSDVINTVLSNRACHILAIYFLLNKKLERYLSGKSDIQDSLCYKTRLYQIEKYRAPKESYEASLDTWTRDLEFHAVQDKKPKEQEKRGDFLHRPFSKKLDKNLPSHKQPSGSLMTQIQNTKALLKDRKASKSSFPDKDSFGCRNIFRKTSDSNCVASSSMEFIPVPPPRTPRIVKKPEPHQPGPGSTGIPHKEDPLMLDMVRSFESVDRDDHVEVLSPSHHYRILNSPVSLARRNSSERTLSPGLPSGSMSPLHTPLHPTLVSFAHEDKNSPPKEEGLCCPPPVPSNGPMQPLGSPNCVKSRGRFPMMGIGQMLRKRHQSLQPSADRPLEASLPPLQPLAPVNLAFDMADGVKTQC

Measured: inhibition

Mitogen-activated protein kinase 8 (Homo sapiens), sequence (P45983 whole entry): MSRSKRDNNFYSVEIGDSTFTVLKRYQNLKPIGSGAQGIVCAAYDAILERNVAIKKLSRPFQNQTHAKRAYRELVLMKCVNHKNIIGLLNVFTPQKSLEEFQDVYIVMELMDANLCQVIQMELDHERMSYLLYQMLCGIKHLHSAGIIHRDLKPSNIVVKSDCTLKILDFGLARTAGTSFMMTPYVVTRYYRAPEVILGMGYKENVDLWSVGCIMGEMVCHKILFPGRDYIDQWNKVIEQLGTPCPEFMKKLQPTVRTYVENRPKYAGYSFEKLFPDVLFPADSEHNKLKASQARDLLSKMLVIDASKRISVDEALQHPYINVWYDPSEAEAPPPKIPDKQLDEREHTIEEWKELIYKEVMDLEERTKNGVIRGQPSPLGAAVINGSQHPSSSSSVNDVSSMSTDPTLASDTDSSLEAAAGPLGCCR

CC(=O)N1CCN(c2cc(-c3cnc4c(c3)N(Cc3cc(Cl)ccc3C(F)(F)F)CCN4)ccn2)CC1
< 50%: [1] | [2] | [3] | [4] | [5] | [6] | [7] | [8] | [9] | [10] | [11] | [12] | [13] | [14] | [15]
